From ChEMBL document CHEMBL1143425, “Paradoxical growth effect of caspofungin observed on biofilms and planktonic cells of five different Candida species” (2007)
In brackets after ≈: the same amount, converted by molar mass. Activity calls are given as the source filed them.

What was measured:
Candida tropicalis [1] = test: Antimicrobial activity against Candida tropicalis BR-A24 grown as planktonic cell after 48 hrs by XTT reduction assay; format: functional
Summary of the method: (§1)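 Planktonic broth microdilution followed CLSI M27-A2, with caspofungin dissolved in water. After 48 h, XTT-menadione was added to the wells and plates were kept 1 h at 35°C in the dark. Plates were then centrifuged and supernatant A490 was read. MIC was the lowest concentration giving a 50% decrease in metabolic activity versus drug-free control. Paradoxical growth was defined as ≥20% of control activity above the MIC.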

Candida parapsilosis [2] = test: Antimicrobial activity against Candida parapsilosis BR-A27 grown as planktonic cell after 48 hrs by XTT reduction assay; format: functional; conditions: Lodderomyces parapsilosis; summary of the method: as §1
Candida parapsilosis [3] = test: Antimicrobial activity against Candida parapsilosis BR-A29 grown as planktonic cell after 48 hrs by XTT reduction assay; format: functional; conditions: Lodderomyces parapsilosis; summary of the method: as §1
Candida parapsilosis [4] = test: Antimicrobial activity against Candida parapsilosis BR-A31 grown as planktonic cell after 48 hrs by XTT reduction assay; format: functional; conditions: Lodderomyces parapsilosis; summary of the method: as §1
Candida metapsilosis [5] = test: Antimicrobial activity against Candida metapsilosis BR-A40 grown as planktonic cell after 48 hrs by XTT reduction assay; format: functional; conditions: Lodderomyces metapsilosis
Summary of the method: (§2)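 Planktonic cells were tested by CLSI M27-A2 broth microdilution with caspofungin in water, incubated 48 h. XTT-menadione was added to each well, plates were held 1 h at 35°C in the dark and centrifuged, and supernatant absorbance was read at 490 nm. MIC was defined as 50% decrease in metabolic activity versus drug-free control. PG was defined as ≥20% of control activity at concentrations above MIC.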

Candida metapsilosis [6] = test: Antimicrobial activity against Candida metapsilosis BR-A41 grown as planktonic cell assessed as paradoxical growth after 48 hrs by XTT reduction assay; format: functional, organism-based; summary of the method: as §2
Candida tropicalis [7] = test: Antimicrobial activity against Candida tropicalis BR-A8 grown as planktonic cell assessed as concentration producing paradoxical growth after 48 hrs by XTT reduction assay; format: functional
Summary of the method: (§3)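 Planktonic broth microdilution followed CLSI M27-A2, with caspofungin dissolved in water. After 48 h, XTT-menadione was added to each well and plates were incubated 1 h at 35°C in the dark. Cells were pelleted by centrifugation and the supernatant was read at 490 nm. MIC was the lowest concentration giving a 50% drop in metabolic activity versus the drug-free control. PG was ≥20% of drug-free activity above the MIC.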

Candida tropicalis [8] = test: Antimicrobial activity against Candida tropicalis BR-A24 grown as planktonic cell assessed as paradoxical growth after 48 hrs by XTT reduction assay; format: functional, organism-based; summary of the method: as §3
Candida orthopsilosis [9] = test: Antimicrobial activity against Candida orthopsilosis BR-A32 grown as planktonic cell assessed as paradoxical growth after 48 hrs by XTT reduction assay; format: functional, organism-based; summary of the method: as §2
Candida orthopsilosis [10] = test: Antimicrobial activity against Candida orthopsilosis BR-A34 grown as planktonic cell assessed as concentration producing paradoxical growth after 48 hrs by XTT reduction assay; format: functional; summary of the method: as §2
Candida parapsilosis [11] = test: Antimicrobial activity against Candida parapsilosis 22019 grown as planktonic cell assessed as paradoxical growth after 48 hrs by XTT reduction assay; format: functional; summary of the method: as §3
Candida tropicalis [12] = test: Antimicrobial activity against Candida tropicalis BR-A9 grown as biofilm after 48 hrs by XTT reduction assay; format: functional
Summary of the method: (§4)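 Isolates were grown on Sabouraud agar (30°C, 24 h), then overnight in RPMI 1640 with MOPS, pH 7.0, at 35°C with shaking. Cells were washed and set to ~1 × 10^7 cells/ml, attached 1.5 h at 37°C, and grown 24 h. Biofilms were then exposed to caspofungin in 10 twofold dilutions (2–1,024 μg/ml) for 48 h at 35°C with shaking. Read-out was XTT-menadione, 1 h, 35°C, dark, A490, cell-free blank subtracted. MIC was the 50% drop in activity versus drug-free control. Tested in duplicate.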

Candida orthopsilosis [13] = test: Antimicrobial activity against Candida orthopsilosis BR-A39 grown as biofilm after 48 hrs by XTT reduction assay; format: functional; conditions: Lodderomyces orthopsilosis; summary of the method: as §4
Candida metapsilosis [14] = test: Antimicrobial activity against Candida metapsilosis BR-A40 grown as biofilm after 48 hrs by XTT reduction assay; format: functional; conditions: Lodderomyces metapsilosis
Summary of the method: (§5)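 Sabouraud-grown cells were shaken overnight (18 h, 120 rpm, 35°C) in RPMI 1640 with MOPS at pH 7.0, then washed and set at ~1 × 10^7 cells/ml. Attachment lasted 1.5 h at 37°C, and growth ran 24 h before challenge. Caspofungin was added in RPMI at 2–1,024 μg/ml (10 doublings) for 48 h at 35°C with shaking. XTT-menadione was read at 490 nm after 1 h at 35°C in the dark, with blank wells subtracted. MIC was taken as 50% reduction versus drug-free wells, and PG as >50% of control above MIC. Assays were run in duplicate.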

Candida albicans [15] = test: Antimicrobial activity against Candida albicans BR-A4 grown as biofilm assessed as concentration producing paradoxical growth after 48 hrs by XTT reduction assay; format: functional; summary of the method: as §5
Candida parapsilosis [16] = test: Antimicrobial activity against Candida parapsilosis BR-A25 grown as biofilm assessed as concentration producing paradoxical growth after 48 hrs by XTT reduction assay; format: functional
Summary of the method: (§6)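 Clinical isolates were grown overnight (18 h, 35°C, 120 rpm) in RPMI 1640 with MOPS, pH 7.0, then washed and set to ~1 × 10^7 cells/ml. Cells attached for 1.5 h at 37°C, 75 rpm, then biofilms grew 24 h. Caspofungin was given as doubling dilutions of 2–1,024 μg/ml for 48 h at 35°C, 75 rpm. Read-out was XTT-menadione in PBS, 1 h at 35°C in the dark, A490, cell-free blank subtracted. MIC was a 50% drop in activity versus drug-free; PG was >50% of control above MIC. Run in duplicate.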

Candida parapsilosis [17] = test: Antimicrobial activity against Candida parapsilosis BR-A28 grown as biofilm assessed as concentration producing paradoxical growth after 48 hrs by XTT reduction assay; format: functional; summary of the method: as §6
Candida metapsilosis [18] = test: Antimicrobial activity against Candida metapsilosis BR-A43 grown as biofilm assessed as concentration producing paradoxical growth after 48 hrs by XTT reduction assay; format: functional; summary of the method: as §5
Candida albicans [19] = test: Effect on morphology in Candida albicans grown as planktonic cells assessed as inhibition of hyphae and pseudohyphae at 16 ug/ml after 48 hrs; format: functional, organism-based
Summary of the method: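 Cells were taken from caspofungin-containing and drug-free wells of the planktonic broth microdilution test after 48 h. They were examined by light microscopy at ×400.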

Candida albicans [20] = test: Effect on morphology in Candida albicans grown as biofilm assessed as inhibition of hyphae and pseudohyphae at 32 ug/ml after 48 hrs; format: functional, organism-based
Summary of the method: (§7)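 Biofilms formed in RPMI 1640 wells were exposed to caspofungin for 48 h and compared with drug-free control wells. Wells were examined in the plate under an inverted light microscope at ×200 and photographed.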

Candida parapsilosis [21] = test: Effect on morphology in Candida parapsilosis grown as biofilm assessed as inhibition of hyphae and pseudohyphae at 128 ug/ml after 48 hrs; format: functional, organism-based; summary of the method: as §7
Candida tropicalis [22] = test: Effect on morphology in Candida tropicalis grown as biofilm assessed as rounding and clumping at 8 ug/ml after 48 hrs; format: functional, organism-based
Summary of the method: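 Overnight RPMI 1640 cultures (MOPS, pH 7.0) were washed and set to about 1 × 10^7 cells/ml, then attached to polystyrene wells for 1.5 h at 37°C at 75 rpm. After 24 h biofilm growth, wells were washed and given doubling caspofungin dilutions (2–1,024 μg/ml in RPMI) for 48 h at 35°C at 75 rpm. Biofilms were viewed in situ by inverted light microscopy at ×200 alongside drug-free wells.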

Candida metapsilosis [23] = test: Effect on morphology in Candida metapsilosis grown as biofilm assessed as rounding and clumping at 16 ug/ml after 48 hrs; format: functional, organism-based; summary of the method: as §7

CC[C@H](C)C[C@H](C)CCCCCCCCC(=O)N[C@H]1C[C@@H](O)[C@@H](NCCN)NC(=O)[C@@H]2[C@@H](O)CCN2C(=O)[C@H]([C@H](O)CCN)NC(=O)[C@H]([C@H](O)[C@@H](O)c2ccc(O)cc2)NC(=O)[C@@H]2C[C@@H](O)CN2C(=O)[C@H]([C@@H](C)O)NC1=O [CASPOFUNGIN]
MIC (Candida tropicalis [1]): 1 mg/L (≈ 0.915 µM)
MIC (Candida parapsilosis [2]): 2 mg/L (≈ 1.83 µM)
MIC (Candida parapsilosis [3]): 2 mg/L (≈ 1.83 µM)
MIC (Candida parapsilosis [4]): 2 mg/L (≈ 1.83 µM)
MIC (Candida metapsilosis [5]): 1 mg/L (≈ 0.915 µM)
Activity (Candida metapsilosis [6]): inactive
Activity (Candida tropicalis [7]): 8 µg/mL
Activity (Candida tropicalis [8]): Active
Activity (Candida orthopsilosis [9]): inactive
Activity (Candida orthopsilosis [10]): 4 µg/mL
Activity (Candida parapsilosis [11]): 8 µg/mL
MIC (Candida tropicalis [12]): 2 mg/L (≈ 1.83 µM)
MIC (Candida orthopsilosis [13]): 2 mg/L (≈ 1.83 µM)
MIC (Candida metapsilosis [14]): 2 mg/L (≈ 1.83 µM)
Activity (Candida albicans [15]): 16 µg/mL
Activity (Candida parapsilosis [16]): 16 µg/mL
Activity (Candida parapsilosis [17]): 16 µg/mL
Activity (Candida metapsilosis [18]): 16 µg/mL
Activity (Candida albicans [19]): Active
Activity (Candida albicans [20]): Active
Activity (Candida parapsilosis [21]): Active
Activity (Candida tropicalis [22]): Active
Activity (Candida metapsilosis [23]): Active
